Bioassay records: PubChem, NMMLSC
MEKK3 PB1 HTS: raises or lowers MEK5 binding to the human MEKK3 PB1 domain. binding response (% of control), % at 10 µM. actives 1.4% (n = 290,000). bead-based flow cytometry, Alexa488-MEK5 binding to MEKK3; actives lie on both sides; 0 = blocked by unlabeled MEK5, 100 = vehicle;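 active means binding response more than 3 SD above or below the average of its plate-row segment, actives on both sides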;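 further: Alexa488 bead fluorescence after subtracting the streptavidin-only scavenger bead signal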
Target sequence (Q99759 whole entry, looked up, the tested form may be a part): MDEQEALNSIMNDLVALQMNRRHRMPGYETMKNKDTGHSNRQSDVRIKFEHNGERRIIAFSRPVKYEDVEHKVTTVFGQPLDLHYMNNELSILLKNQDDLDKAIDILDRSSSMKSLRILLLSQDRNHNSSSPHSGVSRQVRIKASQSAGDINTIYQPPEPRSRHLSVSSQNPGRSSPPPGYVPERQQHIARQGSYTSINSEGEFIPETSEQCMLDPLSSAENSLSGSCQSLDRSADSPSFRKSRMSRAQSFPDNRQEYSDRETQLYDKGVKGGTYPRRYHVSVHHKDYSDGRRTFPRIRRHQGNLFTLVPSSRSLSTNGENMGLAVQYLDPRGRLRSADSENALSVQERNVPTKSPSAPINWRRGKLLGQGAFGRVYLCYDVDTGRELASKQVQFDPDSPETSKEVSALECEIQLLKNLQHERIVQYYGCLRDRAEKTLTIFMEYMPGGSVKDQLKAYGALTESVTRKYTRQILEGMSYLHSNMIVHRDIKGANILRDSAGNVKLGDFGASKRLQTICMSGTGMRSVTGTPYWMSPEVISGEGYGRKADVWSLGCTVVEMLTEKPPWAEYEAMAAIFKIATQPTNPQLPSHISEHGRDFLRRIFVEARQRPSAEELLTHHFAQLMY
MEKK2mut PB1 HTS: signal of MEK5 binding to mutant human MEKK2 PB1 domain | AID 1530 | bead flow cytometry, Alexa488-MEK5 binding to MEKK2 mutant | actives 0.35% (n = 290,000) | percent response, % at 10 µM; in the data active means percent response above about 24%, passing the limit was not always enough
Arr AP2 block: inhibitors of human beta-arrestin and AP2 interaction. FITC-arrestin peptide / GST-AP2 beads, flow cytometry; AP2 beta2 appendage carries R879A mutation. inhibition, % at 10 µM. actives 0.31% (n = 340,000);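 active means inhibition above a set limit, near 3 SD of compounds lacking own fluorescence, cut at about 54% in these data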;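 further: plate controls were DMSO wells for no effect and 5 µM unlabelled arrestin peptide for full effect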
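System: GST-AP2 R879A glutathione beads; medium: PBS, Tween 20 0.05%, BSA 0.1%; reagent: fluorescein-tagged arrestin peptide at 50 nM final; schedule: pre-incubation 12 min, peptide binding 1 h, room temperature; detection: flow cytometry, FL1 (488/535 nm); read-out: inhibition as reduced fluorescein signal on beads, percent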
MEKK2wt PB1 HTS: raises or lowers MEK5 binding to wildtype human MEKK2 PB1 domain; bead flow cytometry, Alexa488-MEK5 binding to MEKK2 WT; actives lie on both sides; binding response (% of control), % at 10 µM; actives 1.1% (n = 290,000); in the data active means binding response below about 67% or above about 130%
MEKK2wt confirm: raises or lowers MEK5 binding to wildtype human MEKK2, retest. shares compounds with MEKK3 PB1 HTS. bead flow cytometry, Alexa488-MEK5 binding to MEKK2 WT; actives lie on both sides. binding response (% of control), % at 10 µM. actives 2.4% (n = 5,900). AID 1892; in the data active means binding response below about 16% or above about 210%; inactive means in between
MEKK2mut confirm: signal of MEK5 binding to mutant human MEKK2, retest; actives 2% (n = 5,900); AID 1893; percent response, % at 10 µM; bead flow cytometry, Alexa488-MEK5 binding to MEKK2 mutant; shares compounds with MEKK3 PB1 HTS; in the data active means percent response mostly above about 71%, no sharp cut-off; inactive means mostly below about 38%;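 further: higher means compound restores mutant binding toward wildtype level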
MEKK3 confirm: MEKK3-MEK5 PB1 inhibition, single concentration confirmation; actives 1.8% (n = 5,900); AID 1894; bead flow cytometry, Alexa488-MEK5 binding to MEKK3; active compounds read low; shares compounds with MEKK3 PB1 HTS; binding response (% of control), % at 10 µM;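 active means binding response below 72% of control, or above a set upper limit, though filed actives all read lower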;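 further: 100% = DMSO only wells and 0% = binding blocked by excess unlabeled MEK5; lower values mean stronger disruption of MEK5 binding to MEKK3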
An asterisk follows results filed as active; · = not tested or not shown; [ ] = dose if it differs, or a comment. Only some compounds are listed: those with a hit (about 2.3% of all), similar ones and a draw of the others.

SMILES	MEKK3 PB1 HTS	MEKK2mut PB1 HTS	Arr AP2 block	MEKK2wt PB1 HTS	MEKK2wt confirm	MEKK2mut confirm	MEKK3 confirm
CCOc1ccc2nc(SCC(=O)NC3CCCCC3)[nH]c2c1	103	2	-7	101	·	·	·
C[C@H](NC(=O)c1ccco1)C(=O)N1CCN(c2ccc(C(F)(F)F)cn2)CC1	·	·	-7	·	·	·	·
Cc1cccc(NC(=O)c2cc[n+]([O-])cc2)c1C	100	-5	14	96	·	·	·
COC(=O)C1=C[C@@H](C(=O)OC)[C@@H]2C3=C(C(=O)[C@]2(CC(C)C)NC(=O)c2ccccc2)[C@H](C)n2c(=O)n(-c4ccccc4)c(=O)n2[C@@H]3C1	109	5	-5	105	·	·	·
C=CCN(c1ccccc1)S(=O)(=O)c1cccc(C(=O)N(CC)CC(=O)Nc2c(F)cccc2F)c1	104	8	1	111	·	·	·
Cc1cccc(Nc2nnc(-c3ccc(N4CCOCC4)c([N+](=O)[O-])c3)c3ccccc23)c1	131*	0	-2	100	88	-10	97
COCCn1nnnc1C(c1ccc(OC)cc1)N1CCN(c2ccccc2F)CC1 (stereo not given)	122*	8	3	118	112	3	102
CC(C)NS(=O)(=O)c1ccc(CCC(=O)Nc2ccc3c(c2)OCCO3)cc1	164*	3	5	114	101	-2	95
COc1cccc(NC(=S)NCCN2CCOCC2)c1	141*	1	5	116	105	9	106
CC(=O)/C=C\c1ccccc1OC(=O)c1cc2ccccc2oc1=O	98	2	-15	100	·	·	·
Cc1nn(CC(=O)OCCOc2ccc(Br)cc2)c(C)c1[N+](=O)[O-]	50*[inhibitor]	-4	50	66	101	1	99
O=C(N/N=C/c1ccc([N+](=O)[O-])o1)c1cn(-c2ccccc2)nc1-c1ccccc1	139*	0	-3	104	102	9	108
O=C1CC(c2ccccc2)c2ccccc21 (stereo not given)	99	-3	0	97	·	·	·
CC(=O)Nc1ccc(S(=O)(=O)N[C@@H](C)C(=O)OCc2ccc(Cl)cc2)cc1	144*	0	-1	107	107	0	102
COc1cc(S(=O)(=O)N(Cc2cccnc2)Cc2ccco2)ccc1-n1cnnn1	80*[inhibitor]	-12	3	86	149	28	111
CSc1nc(C)cc(OCCNS(=O)(=O)c2ccc(C)cc2)n1	99	-1	-1	95	·	·	·
CC1=C(C)CC(C(=O)Nc2nc(-c3ccc(C)cc3C)c(C)s2)C(C(=O)O)C1 (stereo not given)	133*	1	-5	104	104	3	101
O=C(NC1CCCC1)c1ccccc1OCc1ccccc1	63*[inhibitor]	-3	19	84	145	25	111
Fc1ccc(-c2nn(-c3ccccc3)cc2CNCc2ccccc2)cc1	98	19	-8	160*	150	19	104
Cc1cc(C(N)=O)nn1-c1c(Cl)cc(Cl)cc1Cl	70	-15	-18	71	·	·	·
Cc1ccc(-c2nnnn2-c2ccc(C)cc2)cc1	2.0*[inhibitor]	-84	-14	1.0*[inhibitor]	105	11	103
O=C(NC1CCN(Cc2ccccc2)CC1)C1CCN(c2nnc(-n3cccc3)s2)CC1	112	50*	11	203*	183	65	111
Cc1sc2ncnc(Sc3ccccc3C(=O)O)c2c1C	98	-1	-23	97	·	·	·
CC(C)CN(C(=O)COC(=O)C12CC3CC(CC(O)(C3)C1)C2)C1CCS(=O)(=O)C1 (stereo not given)	0.0*[inhibitor]	-17	32	0.0*[inhibitor]	101	-6	100
O=C(Nc1ccccc1C(=O)O)c1ccc(Br)c(S(=O)(=O)NCc2ccccc2)c1	92	-7	-3	90	·	·	·
O=C(COC(=O)CCc1c[nH]c2ccccc12)Nc1ccccc1	·	·	24	·	·	·	·
